Source: ChEMBL document CHEMBL5058577, “EUbOPEN Chemogenomics Library 2 (Multiplex)” (2022)

Test system: U2OS
Test: Multiplex assay against U2OS
Assay type: toxicity, cell-based
Conditions: human
Method in brief: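 Imaging took place on a CQ1 microscope at 37°C and 5% CO2 once compound had been added to live cells stained at seeding with Hoechst33342, BioTracker Green Microtubule Cytoskeleton Dye, MitoTracker Red and Annexin V Alexa Fluor 680. CellPathfinder machine-learning gating classed cells as Hoechst high-intensity objects or normal cells, classed normal cells as having healthy, pyknosed or fragmented nuclei, and classed pyknosed cells as mitotic or apoptotic. Tubulin, mitochondrial-mass and membrane-permeability phenotypes are per cents of the healthy-nucleus cells.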

[1] = 12 h, 1 µM, compound concentration 1 uM, replicate 1
[2] = 12 h, 1 µM, compound concentration 1 uM, replicate 2
[3] = 12 h, 10 µM, compound concentration 10 uM, replicate 1
[4] = 12 h, 10 µM, compound concentration 10 uM, replicate 2
[5] = 24 h, 1 µM, compound concentration 1 uM, replicate 1
[6] = 24 h, 1 µM, compound concentration 1 uM, replicate 2
[7] = 24 h, 10 µM, compound concentration 10 uM, replicate 1
[8] = 24 h, 10 µM, compound concentration 10 uM, replicate 2
[9] = 48 h, 1 µM, compound concentration 1 uM, replicate 1
[10] = 48 h, 1 µM, compound concentration 1 uM, replicate 2
[11] = 48 h, 10 µM, compound concentration 10 uM, replicate 1
[12] = 48 h, 10 µM, compound concentration 10 uM, replicate 2

Which “Population Apoptotic (%)” value [1] does the source give for c1cc(OCCCN2CCCCC2)ccc1CN1CCCCC1 [JNJ-5207852] here?
The value was 76%.

And the “Population Fragmented Nuclei (%)” value [1]?
The value was 29%.

What about the “Population Healthy Nuclei (%)” value [1] of the same molecule?
The value was 65%.

What about the “Population Hoechst High Intensity Objects (%)” value [1] of the same molecule?
The value was 2%.

And the “Population Membrane Permeable-Phenotype (%)” value [1]?
The value was 5%.

What about the “Population Mitochondria Different-Phenotype (%)” value [1] of the same molecule?
The value was 3%.

What about the “Population Mitotic Cells (%)” value [1] of the same molecule?
Its value is 23%.

What about the “Population Normal (%)” value [1] of the same molecule?
Its value is 97%.

What about the “Population Pyknosed Nuclei (%)” value [1] of the same molecule?
Its value is 5%.

What about the “Population Tubulin-Different-Phenotype (%)” value [1] of the same molecule?
The value was 3%.

And the “Total Cell Count” value [1]?
Its value is 253.

What about the “Population Apoptotic (%)” value [2] of the same molecule?
Its value is 58%.

What about the “Population Fragmented Nuclei (%)” value [2] of the same molecule?
The value was 25%.

What about the “Population Healthy Nuclei (%)” value [2] of the same molecule?
Its value is 62%.

And the “Population Hoechst High Intensity Objects (%)” value [2]?
Its value is 0%.

And the “Population Membrane Permeable-Phenotype (%)” value [2]?
Its value is 7%.

And the “Population Mitotic Cells (%)” value [2]?
Its value is 41%.

And the “Population Normal (%)” value [2]?
The value was 99%.

And the “Population Pyknosed Nuclei (%)” value [2]?
Its value is 11%.

And the “Total Cell Count” value [2]?
Its value is 106.

What about the “Population Apoptotic (%)” value [3] of the same molecule?
The value was 73%.

What about the “Population Fragmented Nuclei (%)” value [3] of the same molecule?
The value was 34%.

What about the “Population Healthy Nuclei (%)” value [3] of the same molecule?
The value was 57%.

What about the “Population Hoechst High Intensity Objects (%)” value [3] of the same molecule?
Its value is 2%.

And the “Population Membrane Permeable-Phenotype (%)” value [3]?
The value was 5%.

What about the “Population Mitochondria Different-Phenotype (%)” value [3] of the same molecule?
The value was 3%.

What about the “Population Mitotic Cells (%)” value [3] of the same molecule?
The value was 26%.

And the “Population Normal (%)” value [3]?
The value was 97%.

What about the “Population Pyknosed Nuclei (%)” value [3] of the same molecule?
The value was 8%.

And the “Population Tubulin-Different-Phenotype (%)” value [3]?
Its value is 3%.

What about the “Total Cell Count” value [3] of the same molecule?
The value was 228.

What about the “Population Apoptotic (%)” value [4] of the same molecule?
The value was 85%.

And the “Population Fragmented Nuclei (%)” value [4]?
Its value is 13%.

What about the “Population Healthy Nuclei (%)” value [4] of the same molecule?
Its value is 80%.

What about the “Population Hoechst High Intensity Objects (%)” value [4] of the same molecule?
Its value is 4%.

And the “Population Membrane Permeable-Phenotype (%)” value [4]?
The value was 7%.

And the “Population Mitochondria Different-Phenotype (%)” value [4]?
The value was 9%.

What about the “Population Mitotic Cells (%)” value [4] of the same molecule?
Its value is 14%.

And the “Population Normal (%)” value [4]?
The value was 95%.

And the “Population Pyknosed Nuclei (%)” value [4]?
The value was 6%.

And the “Population Tubulin-Different-Phenotype (%)” value [4]?
The value was 6%.

And the “Total Cell Count” value [4]?
The value was 120.

And the “Population Apoptotic (%)” value [5]?
Its value is 84%.

And the “Population Fragmented Nuclei (%)” value [5]?
The value was 25%.

And the “Population Healthy Nuclei (%)” value [5]?
The value was 65%.

What about the “Population Hoechst High Intensity Objects (%)” value [5] of the same molecule?
The value was 1%.

What about the “Population Membrane Permeable-Phenotype (%)” value [5] of the same molecule?
The value was 3%.

And the “Population Mitochondria Different-Phenotype (%)” value [5]?
Its value is 2%.

What about the “Population Mitotic Cells (%)” value [5] of the same molecule?
Its value is 16%.

What about the “Population Normal (%)” value [5] of the same molecule?
Its value is 98%.

What about the “Population Pyknosed Nuclei (%)” value [5] of the same molecule?
Its value is 8%.

And the “Population Tubulin-Different-Phenotype (%)” value [5]?
The value was 2%.

What about the “Total Cell Count” value [5] of the same molecule?
The value was 287.

What about the “Population Apoptotic (%)” value [6] of the same molecule?
Its value is 66%.

And the “Population Fragmented Nuclei (%)” value [6]?
Its value is 21%.

And the “Population Healthy Nuclei (%)” value [6]?
The value was 68%.

And the “Population Hoechst High Intensity Objects (%)” value [6]?
The value was 0%.

What about the “Population Membrane Permeable-Phenotype (%)” value [6] of the same molecule?
Its value is 4%.

And the “Population Mitotic Cells (%)” value [6]?
Its value is 33%.

And the “Population Normal (%)” value [6]?
Its value is 100%.

What about the “Population Pyknosed Nuclei (%)” value [6] of the same molecule?
Its value is 10%.

What about the “Population Tubulin-Different-Phenotype (%)” value [6] of the same molecule?
The value was 4%.

What about the “Total Cell Count” value [6] of the same molecule?
Its value is 119.

What about the “Population Apoptotic (%)” value [7] of the same molecule?
The value was 82%.

What about the “Population Fragmented Nuclei (%)” value [7] of the same molecule?
Its value is 28%.

What about the “Population Healthy Nuclei (%)” value [7] of the same molecule?
The value was 62%.

What about the “Population Hoechst High Intensity Objects (%)” value [7] of the same molecule?
The value was 1%.

What about the “Population Membrane Permeable-Phenotype (%)” value [7] of the same molecule?
The value was 4%.

And the “Population Mitochondria Different-Phenotype (%)” value [7]?
Its value is 3%.

What about the “Population Mitotic Cells (%)” value [7] of the same molecule?
Its value is 17%.

What about the “Population Normal (%)” value [7] of the same molecule?
The value was 98%.

And the “Population Pyknosed Nuclei (%)” value [7]?
Its value is 8%.

And the “Population Tubulin-Different-Phenotype (%)” value [7]?
The value was 3%.

What about the “Total Cell Count” value [7] of the same molecule?
The value was 271.

What about the “Population Apoptotic (%)” value [8] of the same molecule?
Its value is 84%.

What about the “Population Fragmented Nuclei (%)” value [8] of the same molecule?
The value was 10%.

And the “Population Healthy Nuclei (%)” value [8]?
The value was 80%.

And the “Population Membrane Permeable-Phenotype (%)” value [8]?
Its value is 8%.

And the “Population Mitochondria Different-Phenotype (%)” value [8]?
Its value is 5%.

And the “Population Mitotic Cells (%)” value [8]?
Its value is 15%.

And the “Population Tubulin-Different-Phenotype (%)” value [8]?
Its value is 8%.

What about the “Total Cell Count” value [8] of the same molecule?
The value was 157.

What about the “Population Apoptotic (%)” value [9] of the same molecule?
Its value is 82%.

And the “Population Fragmented Nuclei (%)” value [9]?
The value was 21%.

And the “Population Healthy Nuclei (%)” value [9]?
Its value is 69%.

And the “Population Hoechst High Intensity Objects (%)” value [9]?
Its value is 2%.

And the “Population Membrane Permeable-Phenotype (%)” value [9]?
Its value is 4%.

And the “Population Mitochondria Different-Phenotype (%)” value [9]?
The value was 2%.

What about the “Population Mitotic Cells (%)” value [9] of the same molecule?
Its value is 17%.

What about the “Population Normal (%)” value [9] of the same molecule?
Its value is 97%.

What about the “Population Pyknosed Nuclei (%)” value [9] of the same molecule?
Its value is 8%.

And the “Population Tubulin-Different-Phenotype (%)” value [9]?
Its value is 4%.

And the “Total Cell Count” value [9]?
The value was 400.

And the “Population Apoptotic (%)” value [10]?
Its value is 76%.

What about the “Population Fragmented Nuclei (%)” value [10] of the same molecule?
Its value is 19%.

And the “Population Healthy Nuclei (%)” value [10]?
The value was 71%.

And the “Population Hoechst High Intensity Objects (%)” value [10]?
The value was 3%.

What about the “Population Membrane Permeable-Phenotype (%)” value [10] of the same molecule?
Its value is 9%.

What about the “Population Mitochondria Different-Phenotype (%)” value [10] of the same molecule?
Its value is 4%.

What about the “Population Mitotic Cells (%)” value [10] of the same molecule?
Its value is 23%.

What about the “Population Normal (%)” value [10] of the same molecule?
Its value is 96%.

What about the “Population Tubulin-Different-Phenotype (%)” value [10] of the same molecule?
The value was 3%.

What about the “Total Cell Count” value [10] of the same molecule?
The value was 152.

What about the “Population Apoptotic (%)” value [11] of the same molecule?
The value was 86%.

And the “Population Fragmented Nuclei (%)” value [11]?
The value was 22%.

What about the “Population Healthy Nuclei (%)” value [11] of the same molecule?
The value was 70%.

And the “Population Hoechst High Intensity Objects (%)” value [11]?
Its value is 2%.

What about the “Population Membrane Permeable-Phenotype (%)” value [11] of the same molecule?
Its value is 7%.

And the “Population Mitochondria Different-Phenotype (%)” value [11]?
Its value is 3%.

And the “Population Mitotic Cells (%)” value [11]?
Its value is 13%.

What about the “Population Normal (%)” value [11] of the same molecule?
The value was 97%.

And the “Population Pyknosed Nuclei (%)” value [11]?
Its value is 6%.

What about the “Population Tubulin-Different-Phenotype (%)” value [11] of the same molecule?
The value was 5%.

And the “Total Cell Count” value [11]?
Its value is 345.

And the “Population Apoptotic (%)” value [12]?
Its value is 93%.

And the “Population Fragmented Nuclei (%)” value [12]?
The value was 14%.

And the “Population Healthy Nuclei (%)” value [12]?
Its value is 78%.

And the “Population Hoechst High Intensity Objects (%)” value [12]?
The value was 1%.

And the “Population Membrane Permeable-Phenotype (%)” value [12]?
The value was 6%.

And the “Population Mitochondria Different-Phenotype (%)” value [12]?
The value was 2%.

And the “Population Mitotic Cells (%)” value [12]?
Its value is 6%.

And the “Population Normal (%)” value [12]?
The value was 98%.

And the “Population Tubulin-Different-Phenotype (%)” value [12]?
The value was 4%.

What about the “Total Cell Count” value [12] of the same molecule?
Its value is 245.
